{"source": "ChEMBL document CHEMBL1155659", "about": "“Chemistry of sponges. 19. Novel bioactive metabolites from Hamigera tarangaensis” (J Nat Prod, 2000)", "key": {"Candida albicans": {"system": "Candida albicans", "assay": "Antifungal activity against Candida albicans", "type": "functional, organism-based"}, "P388": {"system": "P388", "assay": "Cytotoxicity against mouse P388 cells", "type": "functional, cell-based"}, "Escherichia coli": {"system": "Escherichia coli", "assay": "Antibacterial activity against Escherichia coli", "type": "functional, organism-based"}, "Herpesviridae sp.": {"system": "Herpesviridae sp.", "assay": "Antiviral activity against Herpesvirus", "type": "functional", "how_it_was_run": "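Disk-based antiviral test, sample loaded at 132 μg per disk onto herpes-virus-infected cell wells; read-out is percent virus inhibition, with cytotoxicity scored across the whole well.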"}, "Enterovirus C": {"system": "Enterovirus C", "assay": "Antiviral activity against Poliovirus", "type": "functional", "how_it_was_run": "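Disk assay at 132 μg per disk, scored as percent virus inhibition, with cytotoxicity assessed across the whole well.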"}, "[1]": {"system": "Trichophyton mentagrophytes", "assay": "Antifungal activity against Trichophyton mentagrophytes", "type": "functional, organism-based"}, "Bacillus subtilis [2]": {"system": "Bacillus subtilis", "assay": "Antibacterial activity against Bacillus subtilis at 96 ug", "type": "functional", "conditions": "read-out: IZ"}, "Bacillus subtilis [3]": {"system": "Bacillus subtilis", "assay": "Antibacterial activity against Bacillus subtilis at 156 ug", "type": "functional", "conditions": "read-out: IZ"}, "Bacillus subtilis [4]": {"system": "Bacillus subtilis", "assay": "Antibacterial activity against Bacillus subtilis at 150 ug", "type": "functional", "conditions": "read-out: IZ"}, "Bacillus subtilis [5]": {"system": "Bacillus subtilis", "assay": "Antibacterial activity against Bacillus subtilis", "type": "functional, organism-based"}}, "note": "Activity calls are given as the source filed them. The rule behind the calls is not given here.", "data": [{"compound": "Cc1c(Br)c(O)c2c(c1Br)[C@H]1[C@@H](C(C)C)CC[C@@]1(C)C(=O)C2=O", "note": "[4-BROMOHAMIGERAN B]", "values": [{"measurement": "Activity", "setting": "Candida albicans", "result": "inactive"}, {"measurement": "IC50", "setting": "P388", "result": 13.9, "unit": "µM"}, {"measurement": "Activity", "setting": "Escherichia coli", "result": "inactive"}, {"measurement": "Activity", "setting": "Herpesviridae sp.", "result": "inactive"}, {"measurement": "Activity", "setting": "Enterovirus C", "result": "inactive"}, {"measurement": "Activity", "setting": "[1]", "result": "inactive"}]}, {"compound": "Cc1cc2c3c(c1Br)O[C@H](C)N=C3C(=O)C[C@]1(C)CC[C@H](C(C)C)[C@H]21", "note": "[HAMIGERAN D]", "values": [{"measurement": "zone of inhibition at 96 µg/disc", "setting": "Bacillus subtilis [2]", "result": 3, "unit": "mm"}, {"measurement": "Activity", "setting": "Candida albicans", "result": "inactive"}, {"measurement": "zone of inhibition at 156 µg/disc", "setting": "Bacillus subtilis [3]", "result": 3, "unit": "mm"}, {"measurement": "IC50", "setting": "P388", "result": 8, "unit": "µM"}, {"measurement": "Activity", "setting": "Escherichia coli", "result": "inactive"}, {"measurement": "Activity", "setting": "Herpesviridae sp.", "result": "inactive"}, {"measurement": "Activity", "setting": "Enterovirus C", "result": "inactive"}, {"measurement": "zone of inhibition at 150 µg/disc", "setting": "Bacillus subtilis [4]", "result": 3, "unit": "mm"}]}, {"compound": "CCOC(=O)c1c([C@H]2[C@@H](C(C)C)CC[C@@]2(C)C(=O)OCC)cc(C)c(Br)c1OCC", "note": "[TRYETHYLHAMIGERAN E]", "values": [{"measurement": "Activity", "setting": "Candida albicans", "result": "inactive"}, {"measurement": "IC50", "setting": "P388", "result": 54.2, "unit": "µM"}, {"measurement": "Activity", "setting": "Escherichia coli", "result": "inactive"}, {"measurement": "Activity", "setting": "Herpesviridae sp.", "result": "inactive"}, {"measurement": "Activity", "setting": "Enterovirus C", "result": "inactive"}, {"measurement": "Activity", "setting": "[1]", "result": "inactive"}, {"measurement": "Activity", "setting": "Bacillus subtilis [5]", "result": "inactive"}]}, {"compound": "Cc1cc([C@H]2[C@@H](C(C)C)CC[C@@]2(C)CC(=O)O)c2c(c1Br)O[C@H](C)NC2=O", "values": [{"measurement": "zone of inhibition at 96 µg/disc", "setting": "Bacillus subtilis [2]", "result": 3, "unit": "mm"}, {"measurement": "Activity", "setting": "Candida albicans", "result": "inactive"}, {"measurement": "zone of inhibition at 156 µg/disc", "setting": "Bacillus subtilis [3]", "result": 3, "unit": "mm"}, {"measurement": "IC50", "setting": "P388", "result": 74.2, "unit": "µM"}, {"measurement": "Activity", "setting": "Escherichia coli", "result": "inactive"}, {"measurement": "Activity", "setting": "Herpesviridae sp.", "result": "inactive"}, {"measurement": "Activity", "setting": "Enterovirus C", "result": "inactive"}, {"measurement": "zone of inhibition at 150 µg/disc", "setting": "Bacillus subtilis [4]", "result": 3, "unit": "mm"}, {"measurement": "Activity", "setting": "[1]", "result": "inactive"}]}, {"compound": "Cc1cc2c(c(O)c1Br)C(=O)C(=O)[C@]1(C)CC[C@H](C(C)C)[C@H]21", "note": "[HAMIGERAN B]", "values": [{"measurement": "Activity", "setting": "Candida albicans", "result": "inactive"}, {"measurement": "Activity", "setting": "Escherichia coli", "result": "inactive"}, {"measurement": "inhibition (INH)", "setting": "Herpesviridae sp.", "result": 100, "unit": "%"}, {"measurement": "inhibition (INH)", "setting": "Enterovirus C", "result": 100, "unit": "%"}]}, {"compound": "CC(=O)O[C@H]1C(=O)C(=O)c2c(cc(C)c(Br)c2O)[C@H]2[C@@H](C(C)C)CC[C@@]12C", "note": "[HAMIGERAN C]", "values": [{"measurement": "zone of inhibition at 96 µg/disc", "setting": "Bacillus subtilis [2]", "result": 3, "unit": "mm"}, {"measurement": "Activity", "setting": "Candida albicans", "result": "inactive"}, {"measurement": "zone of inhibition at 156 µg/disc", "setting": "Bacillus subtilis [3]", "result": 3, "unit": "mm"}, {"measurement": "IC50", "setting": "P388", "result": 16, "unit": "µM"}, {"measurement": "Activity", "setting": "Escherichia coli", "result": "inactive"}, {"measurement": "Activity", "setting": "Herpesviridae sp.", "result": "inactive"}, {"measurement": "Activity", "setting": "Enterovirus C", "result": "inactive"}, {"measurement": "zone of inhibition at 150 µg/disc", "setting": "Bacillus subtilis [4]", "result": 3, "unit": "mm"}]}, {"compound": "COC(=O)[C@]1(O)C(=O)c2c(O)cc(C)cc2[C@H]2[C@@H](C(C)C)CC[C@]21C", "values": [{"measurement": "Activity", "setting": "Candida albicans", "result": "inactive"}, {"measurement": "Activity", "setting": "Escherichia coli", "result": "inactive"}, {"measurement": "Activity", "setting": "Herpesviridae sp.", "result": "inactive"}, {"measurement": "Activity", "setting": "Enterovirus C", "result": "inactive"}, {"measurement": "Activity", "setting": "[1]", "result": "inactive"}]}, {"compound": "COC(=O)[C@]1(O)C(=O)c2c(cc(C)c(Br)c2O)[C@H]2[C@@H](C(C)C)CC[C@]21C", "values": [{"measurement": "Activity", "setting": "Candida albicans", "result": "inactive"}, {"measurement": "Activity", "setting": "Escherichia coli", "result": "inactive"}, {"measurement": "Activity", "setting": "Herpesviridae sp.", "result": "inactive"}, {"measurement": "Activity", "setting": "Enterovirus C", "result": "inactive"}, {"measurement": "Activity", "setting": "[1]", "result": "inactive"}, {"measurement": "Activity", "setting": "Bacillus subtilis [5]", "result": "inactive"}]}]}
